The source of these data is ChEMBL document CHEMBL4368867 (Medchemcomm, 2018).

pIC50: −log10 of the molar value.

For assay [1], the species on record is Homo sapiens. The assay can be described thus: Selectivity ratio of IC50 for human erythrocyte carbonic anhydrase-1 to IC50 for human carbonic anhydrase-9. An outline of the steps: (§1)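 Ratio of the CA I or CA II IC50 to the CA IX IC50. hCA IX was purified recombinant protein; CA I and CA II were commercial. Enzyme levels were 50 ng µL−1 for CA I, 1 ng µL−1 for CA II and 3 ng µL−1 for CA IX. Inhibitor in DMSO was preincubated with enzyme for 15 min. Activity was read as stopped-flow CO2 hydration or initial 4-nitrophenyl acetate hydrolysis rates. Triplicates per concentration, mean reported.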

Assay [2] deals with Carbonic anhydrase 9 (Homo sapiens, UniProt Q16790). Kind of assay: Inhibition of human carbonic anhydrase-9 incubated for 15 mins prior to testing by stopped-flow CO2 hydration assay.
For assay [3], the target named is Carbonic anhydrase 2 (Homo sapiens, UniProt P00918). The assay can be described thus: Inhibition of recombinant human carbonic anhydrase-2 expressed in Escherichia coli incubated for 15 mins prior to testing by stopped-flow CO2 hydration assay.
In assay [4] the target is Carbonic anhydrase 1 (Homo sapiens, UniProt P00915). The assay can be described thus: Inhibition of human erythrocyte carbonic anhydrase-1 incubated for 15 mins prior to testing by stopped-flow CO2 hydration assay.
Chain of Carbonic anhydrase 1 (P00915 whole entry): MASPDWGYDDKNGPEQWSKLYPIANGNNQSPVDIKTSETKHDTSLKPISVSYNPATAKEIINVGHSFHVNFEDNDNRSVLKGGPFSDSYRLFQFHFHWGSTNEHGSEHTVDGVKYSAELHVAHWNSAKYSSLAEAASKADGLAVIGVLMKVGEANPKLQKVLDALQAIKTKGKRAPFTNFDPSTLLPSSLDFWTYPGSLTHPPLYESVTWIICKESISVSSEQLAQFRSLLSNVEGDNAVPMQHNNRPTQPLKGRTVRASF
The species entered for assay [5] is Homo sapiens. Kind of assay: Selectivity ratio of IC50 for recombinant human carbonic anhydrase-2 expressed in Escherichia coli to IC50 for human carbonic anhydrase-9. The method, boiled down:
as §1

On to `NS(=O)(=O)c1cccc(NC(=S)NC(=O)c2ccccc2Cl)c1`, for which the results for the Ratio IC50 in assay [1] and in assay [5] were 40.7 and 14.6, respectively. For the same molecule, the figures for the pIC50 in assay [2], in assay [3] and in assay [4] were 7.72, 6.56 and 6.11, respectively.
Taken in the same sequence, the figures for `NS(=O)(=O)c1ccc(NC(=S)NC(=O)c2ccc(Cl)cc2)cc1` were 102, 3.13, 8.38, 7.89 and 6.37.
Turning to `NS(=O)(=O)c1cccc(NC(=S)NC(=O)c2ccc(Cl)cc2)c1`, the values for the Ratio IC50 in assay [1] and in assay [5] were 36.5 and 5.67, respectively. In addition, the negative-log IC50 (pIC50) in assay [2] is 7.37; in assay [3] it was 6.62; in assay [4], 5.81.
Taken in the same sequence, the figures for `NS(=O)(=O)c1cccc(NC(=S)NC(=O)c2ccccc2)c1` were 33.7, 6.47, 7.59, 6.78 and 6.06.
Turning to `NS(=O)(=O)c1ccc(NC(=S)NC(=O)c2ccc(Cl)cc2Cl)cc1`, the Ratio IC50 in assay [1] turned out to be 5270; in assay [5], 98.5. Besides, the figures for the negative-log IC50 (pIC50) in assay [2], in assay [3] and in assay [4] were 9.92, 7.93 and 6.20, respectively.
Taken in the same sequence, the figures for `COc1ccccc1C(=O)NC(=S)Nc1cccc(S(N)(=O)=O)c1` were 0.82, 0.38, 7.26, 7.68 and 7.35.
For the molecule `NS(=O)(=O)c1cccc(NC(=S)NC(=O)c2ccc([N+](=O)[O-])cc2)c1`, the pIC50 is under 6.98 in assay [2], 6.85 in assay [3] and 7.22 in assay [4].
In the case of `NS(=O)(=O)c1cccc(NC(=S)NC(=O)c2ccc(Cl)cc2Cl)c1`, the Ratio IC50 came out at 304 in assay [1] and 215 in assay [5]. Further, the pIC50 was 8.35 in assay [2], 6.02 in assay [3] and 5.87 in assay [4].
With `COc1ccc(C(=O)NC(=S)Nc2ccc(S(N)(=O)=O)cc2)cc1`, the Ratio IC50 turned out to be 1480 in assay [1] and 54.4 in assay [5]. For the same molecule, the pIC50 is 9.33 in assay [2], 7.59 in assay [3] and 6.16 in assay [4].
Turning to `COc1ccc(C(=O)NC(=S)Nc2cccc(S(N)(=O)=O)c2)cc1`, the Ratio IC50 in assay [1] is 26.1; in assay [5], 35.6. Moreover, the pIC50 in assay [2] was 7.59; in assay [3], 6.04; in assay [4], 6.18.
Taken in the same sequence, the figures for `COc1ccccc1C(=O)NC(=S)Nc1ccc(S(N)(=O)=O)cc1` were 889, 6.97, 9.52, 8.68 and 6.57.
Taken in the same sequence, the figures for `NS(=O)(=O)c1ccc(NC(=S)NC(=O)c2ccccc2Cl)cc1` were 193, 6.68, 8.47, 7.64 and 6.18.
The matching figures for `NS(=O)(=O)c1ccc(NC(=S)NC(=O)c2ccc([N+](=O)[O-])cc2)cc1`: 1050, 1560, 9.32, 6.13 and 6.30.
